Converted amounts (≈) assume the structure as drawn.
Tests used:
[1] = Selectivity index, ratio of CC50 for African green monkey Vero cells to MIC for Mycobacterium tuberculosis H37Rv; type: functional
Staphylococcus aureus = assay: Antibacterial activity against Staphylococcus aureus ATCC 25923 assessed as growth inhibition after 24 hrs by microbroth dilution method; type: functional; conditions: ATCC 25923, 24 h
Summary of the method: (§1)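 Broth microdilution susceptibility testing following NCCLS guidelines (reference standard M27-A for yeasts), run against a panel of bacterial and fungal strains.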

[2] = Cytotoxicity against African green monkey Vero cells after 24 hrs by MTS assay; type: cell-based; conditions: chlorocebus sabaeus
Sporothrix schenckii = assay: Antifungal activity against Sporothrix schenckii isolated from patient assessed as growth inhibition after 72 to 96 hrs by microbroth dilution method; type: functional; summary of the method: as §1
Candida parapsilosis = assay: Antifungal activity against Candida parapsilosis ATCC 22019 assessed as growth inhibition after 24 to 48 hrs by microbroth dilution method; type: functional; conditions: Lodderomyces parapsilosis; summary of the method: as §1
Cryptococcus neoformans = assay: Antifungal activity against Cryptococcus neoformans CDRI isolate assessed as growth inhibition after 24 to 48 hrs by microbroth dilution method; type: functional; summary of the method: as §1
Pseudomonas aeruginosa = assay: Antibacterial activity against Pseudomonas aeruginosa ATCC BAA427 assessed as growth inhibition after 24 hrs by microbroth dilution method; type: functional; conditions: ATCC BAA427, 24 h; summary of the method: as §1
Candida albicans = assay: Antifungal activity against Candida albicans isolated from patient assessed as growth inhibition after 24 to 48 hrs by microbroth dilution method; type: functional; summary of the method: as §1
Klebsiella pneumoniae = assay: Antibacterial activity against Klebsiella pneumoniae ATCC 27736 assessed as growth inhibition after 24 hrs by microbroth dilution method; type: functional; conditions: ATCC 27736, 24 h; summary of the method: as §1
Escherichia coli = assay: Antibacterial activity against Escherichia coli ATCC 9637 assessed as growth inhibition after 24 hrs by microbroth dilution method; type: functional; conditions: W; summary of the method: as §1
Aspergillus fumigatus = assay: Antifungal activity against Aspergillus fumigatus isolated from patient assessed as growth inhibition after 72 to 96 hrs by microbroth dilution method; type: functional; summary of the method: as §1
[3] = system: Mycobacterium tuberculosis; assay: Antitubercular activity against Mycobacterium tuberculosis H37Rv assessed as growth inhibition after […] by agar microdilution method; type: functional
[4] = system: Trichophyton mentagrophytes; assay: Antifungal activity against Trichophyton mentagrophytes isolated from patient assessed as growth inhibition after 72 to 96 hrs by microbroth dilution method; type: functional; summary of the method: as §1
[5] = Mean residence time in Sprague-Dawley rat at 10 mg/kg, po; type: ADME, organism-based; set-up: dose 10 mg/kg, route oral; conditions: in vivo
Summary of the method: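 Male Sprague-Dawley rats were given a single oral dose of 10 mg/kg. Serum concentration-time profiles were followed, and pharmacokinetic parameters, including mean residence time and clearance, were derived from them.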

In the case of c1ccc2oc(NC(c3ccc(OCc4ccc(OCCN5CCCCC5)cc4)cc3)C3CC3)nc2c1 (stereo not given), the “Selectivity Index” value [1] is reported as 1.87, the MIC (Staphylococcus aureus) is reported as 25 µg/mL (≈ 50.2 µM) and the CC50 at 24 h [2] is reported as 11.7 µg/mL (≈ 23.5 µM). It also gave an MIC (Sporothrix schenckii) of 25 µg/mL (≈ 50.2 µM), an MIC (Candida parapsilosis) of 50 µg/mL (≈ 100 µM) and an MIC (Cryptococcus neoformans) of 50 µg/mL (≈ 100 µM). For the same compound, the MIC (Pseudomonas aeruginosa) was > 50 µg/mL, the MIC (Candida albicans) was 12.5 µg/mL (≈ 25.1 µM) and the MIC (Klebsiella pneumoniae) was > 50 µg/mL. The MIC (Escherichia coli) was > 50 µg/mL, the MIC (Aspergillus fumigatus) was > 50 µg/mL and the MIC [3] was 6.25 µg/mL (≈ 12.6 µM). The MIC [4] was 12.5 µg/mL (≈ 25.1 µM).
In the case of OC(c1ccc(OCc2ccc(OCCN3CCCCC3)cc2)cc1)C1CC1 (stereo not given), the “Selectivity Index” value [1] is reported as >10, the CC50 at 24 h [2] is reported as > 50 µg/mL and the MIC [3] is reported as 3.12 µg/mL (≈ 8.18 µM).
In the case of COc1ccc(COc2ccc(/C=C/CCSc3nc4ccccc4[nH]3)cc2)cc1, the MIC [3] is reported as > 12.5 µg/mL.
Work on C(=C\c1ccc(OCc2ccccc2)cc1)/CCSc1nc2ccccc2s1 yielded an MRT [5] of 6.02 h.
With c1ccc2c(c1)ncn2C(c1ccc(OCc2ccc(OCCN3CCCCC3)cc2)cc1)C1CC1 (stereo not given) the MIC [3] was 12.5 µg/mL (≈ 26 µM).
For Cc1cnn(C(c2ccc(OCc3ccccc3Cl)cc2)C2CC2)c1 (stereo not given), the MIC [3] was 12.5 µg/mL (≈ 35.4 µM).
c1ccc(COc2ccc(C(C3CC3)n3cnc4ccccc43)cc2)cc1 (stereo not given) showed an MIC [3] of 12.5 µg/mL (≈ 35.3 µM).
In the case of C(=C\c1ccc(OCc2ccccc2)cc1)/CCSc1nc2ccccc2[nH]1, the MIC [3] is reported as > 25 µg/mL.
Work on C(=C\c1ccc(OCc2ccccc2)cc1)/CCn1cnc2ccccc21 yielded an MRT [5] of 3.22 h.
With COc1ccc(COc2ccc(C(C3CC3)n3cnc4ccccc43)cc2)cc1 (stereo not given) the MIC [3] was > 12.5 µg/mL.
With c1ccc(COc2ccc(C(C3CC3)n3ccnc3)cc2)cc1 (stereo not given) the MIC [3] was 12.5 µg/mL (≈ 41.1 µM).
With OC(Cn1cncn1)(Cn1cncn1)c1ccc(F)cc1F [FLUCONAZOLE] the MIC (Sporothrix schenckii) was 4 µg/mL (≈ 13.1 µM), the MIC (Candida parapsilosis) was 0.5 µg/mL (≈ 1.63 µM) and the MIC (Cryptococcus neoformans) was 2 µg/mL (≈ 6.53 µM). For the same compound, the MIC (Candida albicans) was 1 µg/mL (≈ 3.27 µM), the MIC (Aspergillus fumigatus) was > 32 µg/mL and the MIC [3] was 2.83 µg/mL (≈ 9.22 µM). The MIC [4] was 16 µg/mL (≈ 52.2 µM).
With Clc1ccccc1C(c1ccccc1)(c1ccccc1)n1ccnc1 [CLOTRIMAZOLE] the MIC (Sporothrix schenckii) was 4 µg/mL (≈ 11.6 µM), the MIC (Candida parapsilosis) was 1 µg/mL (≈ 2.9 µM) and the MIC (Cryptococcus neoformans) was 0.25 µg/mL (≈ 0.725 µM). It also gave an MIC (Candida albicans) of 0.25 µg/mL (≈ 0.725 µM), an MIC (Aspergillus fumigatus) of 8 µg/mL (≈ 23.2 µM) and an MIC [4] of 2 µg/mL (≈ 5.8 µM).
For Cc1cnn(C(c2ccc(OCc3ccc(Br)cc3)cc2)C2CC2)c1 (stereo not given), the MIC [3] was > 50 µg/mL.
With ClCC/C=C/c1ccc(OCc2ccc(OCCN3CCCCC3)cc2)cc1 the MIC [3] was 4.46 µg/mL (≈ 11.2 µM).
With Fc1ccc2nc(NC(c3ccc(OCc4ccc(OCCN5CCCCC5)cc4)cc3)C3CC3)sc2c1 (stereo not given) the “Selectivity Index” value [1] was 0.78, the CC50 at 24 h [2] was 4.93 µg/mL (≈ 9.27 µM) and the MIC [3] was 6.25 µg/mL (≈ 11.8 µM).
O=[N+]([O-])c1cn(C(c2ccc(OCc3ccc(F)cc3)cc2)C2CC2)cn1 (stereo not given) showed an MIC [3] of 12.5 µg/mL (≈ 34 µM).
In the case of NNC(=O)c1ccncc1 [ISONIAZID], the MIC [3] is reported as 0.025 µg/mL (≈ 0.182 µM).
For CC1(C)S[C@@H]2[C@H](NC(=O)[C@H](N)c3ccccc3)C(=O)N2[C@H]1C(=O)O [AMPICILLIN], the MIC (Staphylococcus aureus) was 0.04 µg/mL (≈ 0.114 µM), the MIC (Pseudomonas aeruginosa) was > 50 µg/mL and the MIC (Klebsiella pneumoniae) was 50 µg/mL (≈ 143 µM). The MIC (Escherichia coli) was 3.12 µg/mL (≈ 8.93 µM).
Brc1ccc(COc2ccc(/C=C/CCn3cncn3)cc2)cc1 gave an MIC [3] of 4.78 µg/mL (≈ 12.4 µM).
Clc1ccc(COc2ccc(C(C3CC3)n3cncn3)cc2)cc1 (stereo not given) gave an MIC [3] of 12.5 µg/mL (≈ 36.8 µM).
With C(=C\c1ccc(OCc2ccccc2)cc1)/CCn1cncn1 the MIC [3] was > 25 µg/mL.
For Brc1ccc(COc2ccc(C(C3CC3)n3cncn3)cc2)cc1 (stereo not given), the MIC [3] was 25 µg/mL (≈ 65.1 µM).
In the case of O=[N+]([O-])c1cn(CC/C=C/c2ccc(OCc3ccc(F)cc3)cc2)cn1, the MIC [3] is reported as 50 µg/mL (≈ 136 µM).
In the case of c1ccc2sc(SC(c3ccc(OCc4ccc(OCCN5CCCCC5)cc4)cc3)C3CC3)nc2c1 (stereo not given), the “Selectivity Index” value [1] is reported as 32.2, the MIC (Staphylococcus aureus) is reported as 12.5 µg/mL (≈ 23.6 µM) and the CC50 at 24 h [2] is reported as 100 µg/mL (≈ 188 µM). The MIC (Sporothrix schenckii) was 12.5 µg/mL (≈ 23.6 µM), the MIC (Candida parapsilosis) was > 50 µg/mL and the MIC (Cryptococcus neoformans) was 50 µg/mL (≈ 94.2 µM). For the same compound, the MIC (Pseudomonas aeruginosa) was > 50 µg/mL, the MIC (Candida albicans) was 6.25 µg/mL (≈ 11.8 µM) and the MIC (Klebsiella pneumoniae) was > 50 µg/mL. For the same compound, the MIC (Escherichia coli) was > 50 µg/mL, the MIC (Aspergillus fumigatus) was 25 µg/mL (≈ 47.1 µM) and the MIC [3] was 3.12 µg/mL (≈ 5.88 µM). It also gave an MIC [4] of 6.25 µg/mL (≈ 11.8 µM).
For c1ccc2[nH]c(SC(c3ccc(OCc4ccc(OCCN5CCCCC5)cc4)cc3)C3CC3)nc2c1 (stereo not given), the MIC [3] was > 50 µg/mL.
For Clc1ccc(COc2ccc(/C=C/CCn3nnc4ccccc43)cc2)cc1, the MIC [3] was > 12.5 µg/mL.
In the case of O=[N+]([O-])c1cnc(NC(c2ccc(OCc3ccccc3)cc2)C2CC2)s1 (stereo not given), the MIC [3] is reported as > 25 µg/mL.
In the case of c1ccc2sc(NC(c3ccc(OCc4ccc(OCCN5CCCCC5)cc4)cc3)C3CC3)nc2c1 (stereo not given), the MIC [3] is reported as 12.5 µg/mL (≈ 24.3 µM).
Compound c1ccc(COc2ccc(C(Nc3nc4ccccc4s3)C3CC3)cc2)cc1 (stereo not given) has an MRT [5] of 7.9 h.
With CCCCSc1nc2ccccc2n1CC/C=C/c1ccc(OCc2ccccc2)cc1 the MIC [3] was > 12.5 µg/mL.
For c1ccc(COc2ccc(C(Nn3cnnc3)C3CC3)cc2)cc1 (stereo not given), the MIC [3] was > 12.5 µg/mL.
Work on Clc1ccc(COc2ccc(/C=C/CCn3cnc4ccccc43)cc2)cc1 yielded an MIC [3] of 6.25 µg/mL (≈ 16.1 µM).
In the case of c1ccc(COc2ccc(C(C3CC3)n3cncn3)cc2)cc1 (stereo not given), the MIC [3] is reported as > 12.5 µg/mL.
c1cc(OCCN2CCCCC2)ccc1COc1ccc(C(Nn2cnnc2)C2CC2)cc1 (stereo not given) gave an MIC [3] of 50 µg/mL (≈ 112 µM).
For Cc1cnn(CC/C=C/c2ccc(OCc3ccc(Br)cc3)cc2)c1, the MRT [5] was 7.17 h.
COc1ccc(COc2ccc(C(C3CC3)n3ccnc3)cc2)cc1 (stereo not given) showed an MIC (Staphylococcus aureus) of 25 µg/mL (≈ 74.8 µM), an MIC (Sporothrix schenckii) of 3.12 µg/mL (≈ 9.33 µM) and an MIC (Candida parapsilosis) of 50 µg/mL (≈ 150 µM). The MIC (Cryptococcus neoformans) was 50 µg/mL (≈ 150 µM), the MIC (Pseudomonas aeruginosa) was 50 µg/mL (≈ 150 µM) and the MIC (Candida albicans) was 25 µg/mL (≈ 74.8 µM). The MIC (Klebsiella pneumoniae) was 25 µg/mL (≈ 74.8 µM), the MIC (Escherichia coli) was > 50 µg/mL and the MIC (Aspergillus fumigatus) was 6.25 µg/mL (≈ 18.7 µM). The MIC [3] was 12.5 µg/mL (≈ 37.4 µM) and the MIC [4] was 3.12 µg/mL (≈ 9.33 µM).
In the case of CC[C@@H](CO)NCCN[C@@H](CC)CO [ETHAMBUTOL], the MIC [3] is reported as 2 µg/mL (≈ 9.79 µM).

Reference: ChEMBL document CHEMBL2440028, “Identification of 1-[4-Benzyloxyphenyl)-but-3-enyl]-1H-azoles as New Class of Antitubercular and Antimicrobial Agents” (ACS Med Chem Lett, 2013)
